# Key:
# Substance-P receptor = Substance-P receptor (Homo sapiens, UniProt P25103); experiment: Binding affinity at Tachykinin receptor 1 by measuring its ability to inhibit [125I]BH-SP binding in human IM-9 cells (Lymphoblast cells).; format: cell-based
# Cavia porcellus [1] = experiment: In vivo inhibition of capsaicin-induced plasma extravasation in guinea pig trachea on peroral administration; format: functional; details: po
# Outline: (§1)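 Guinea pigs received compound iv or po before capsaicin challenge, and tracheal plasma extravasation was measured. ID50 was derived from 5–8 animals per dose and reported with 95% confidence limits.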
# Cavia porcellus [2] = experiment: In vivo inhibition of capsaicin-induced plasma extravasation in guinea pig trachea on intravenous administration.; format: functional; outline: as §1
# Cavia porcellus [3] = experiment: In vivo inhibition (percentage) of capsaicin-induced plasma extravasation in guinea pig trachea on intravenous administration at 1.0 mg/kg; format: functional
# Outline: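 Guinea pigs were given a single iv dose of 1.0 mg/kg. Capsaicin-induced tracheal plasma extravasation was then measured, with percent inhibition reported (n = 5 or 6).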
# Sequence of Substance-P receptor (P25103 whole entry): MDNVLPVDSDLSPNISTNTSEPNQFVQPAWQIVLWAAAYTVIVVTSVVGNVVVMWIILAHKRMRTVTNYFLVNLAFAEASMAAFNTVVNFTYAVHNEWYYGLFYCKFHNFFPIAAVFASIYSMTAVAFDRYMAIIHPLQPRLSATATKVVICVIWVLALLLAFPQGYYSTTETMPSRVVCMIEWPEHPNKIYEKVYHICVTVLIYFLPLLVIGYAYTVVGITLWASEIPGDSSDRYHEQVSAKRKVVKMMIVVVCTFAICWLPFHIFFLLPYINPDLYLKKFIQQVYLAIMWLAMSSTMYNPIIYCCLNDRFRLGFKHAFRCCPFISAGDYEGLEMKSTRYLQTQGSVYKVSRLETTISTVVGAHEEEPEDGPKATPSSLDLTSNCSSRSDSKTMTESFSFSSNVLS
Compound,IC50 (Substance-P receptor),ED50 (Cavia porcellus [1]),ED50 (Cavia porcellus [2]),inhibition in vivo at 1 mg/kg (Cavia porcellus [3])
Cc1ccc(-c2c(C(=O)N(C)[C@H](C)c3ccccc3)n(C)c(=O)c3ncccc23)cc1,130 nM,,,
"Cc1ccc(-c2c(C(=O)N(C)[C@@H](C)c3cc(C(F)(F)F)cc(C(F)(F)F)c3)n(C)c(=O)c3ncccc23)cc1 (stereo in doubt; 3a-A) [7-METHYL-8-OXO-5-P-TOLYL-7,8-DIHYDRO-[1,7]NAPHTHYRIDINE-6-CARBOXYLIC ACID (S)-[(S)-1-(3,5-BIS-TRIFLUOROMETHYL-PHENYL)-ETHYL]-METHYL-AMIDE (ENANTIOMERIC MIX)]",0.8 nM,0.0677 mg/kg,0.0093 mg/kg,
"Cc1ccc(-c2c(C(=O)N(C)[C@@H](C)c3cc(C(F)(F)F)cc(C(F)(F)F)c3)n(C)c(=O)c3ncccc23)cc1 (stereo in doubt; 3a-B) [7-METHYL-8-OXO-5-P-TOLYL-7,8-DIHYDRO-[1,7]NAPHTHYRIDINE-6-CARBOXYLIC ACID (S)-[(S)-1-(3,5-BIS-TRIFLUOROMETHYL-PHENYL)-ETHYL]-METHYL-AMIDE (ENANTIOMERIC MIX)]",44 nM,,,61.8%
"Cc1ccc(-c2c(C(=O)N(C)[C@H](C)c3cc(C(F)(F)F)cc(C(F)(F)F)c3)n(C)c(=O)c3ncccc23)cc1 (stereo in doubt; 3b-A) [7-METHYL-8-OXO-5-P-TOLYL-7,8-DIHYDRO-[1,7]NAPHTHYRIDINE-6-CARBOXYLIC ACID (S)-[(R)-1-(3,5-BIS-TRIFLUOROMETHYL-PHENYL)-ETHYL]-METHYL-AMIDE (ENANTIOMERIC MIX)]",19 nM,,0.412 mg/kg,
"Cc1ccc(-c2c(C(=O)N(C)Cc3cc(C(F)(F)F)cc(C(F)(F)F)c3)n(C)c(=O)c3ncccc23)cc1 [7-METHYL-8-OXO-5-P-TOLYL-7,8-DIHYDRO-[1,7]NAPHTHYRIDINE-6-CARBOXYLIC ACID (3,5-BIS-TRIFLUOROMETHYL-BENZYL)-METHYL-AMIDE (STRUCTURAL MIX)]",,0.11 mg/kg,,
"Cc1ccc(-c2c(C(=O)N(C)[C@H](C)c3cc(C(F)(F)F)cc(C(F)(F)F)c3)n(C)c(=O)c3ncccc23)cc1 (stereo in doubt; 3b-B) [7-METHYL-8-OXO-5-P-TOLYL-7,8-DIHYDRO-[1,7]NAPHTHYRIDINE-6-CARBOXYLIC ACID (S)-[(R)-1-(3,5-BIS-TRIFLUOROMETHYL-PHENYL)-ETHYL]-METHYL-AMIDE (ENANTIOMERIC MIX)]",620 nM,,,6.9%
